Activity calls are given as the source filed them. The calls are words filed in the database; no cut-off is given here.
Tests used:
[1] = Chemical stability of the compound in DMSO at below 0 degC; format: physicochemical
[2] = target: T1, Neuropeptide Y receptor type 1 (Homo sapiens, UniProt P25929); test: Displacement of [3H]-UR-MK114 from Y1R in human SK-N-MC cells; format: cell-based
T1 sequence (P25929 whole entry): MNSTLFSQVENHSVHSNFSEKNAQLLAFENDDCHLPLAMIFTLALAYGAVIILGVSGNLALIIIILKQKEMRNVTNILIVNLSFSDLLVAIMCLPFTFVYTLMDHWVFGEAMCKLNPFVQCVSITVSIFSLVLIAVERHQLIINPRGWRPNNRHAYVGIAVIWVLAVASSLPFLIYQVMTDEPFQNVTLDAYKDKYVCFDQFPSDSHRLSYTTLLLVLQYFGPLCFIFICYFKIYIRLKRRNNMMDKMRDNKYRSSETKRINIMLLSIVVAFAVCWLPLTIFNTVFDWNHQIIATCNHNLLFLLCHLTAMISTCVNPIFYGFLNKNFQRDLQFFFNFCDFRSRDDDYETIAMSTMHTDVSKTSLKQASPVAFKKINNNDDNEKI

[3] = target: T2, Neuropeptide Y receptor type 1 (Homo sapiens) (UniProt P25929); test: Antagonist activity at Y1R in human HEL cells assessed as inhibition of pNPY induced [Ca2+] mobilisation; format: functional, cell-based
T2 sequence (whole entry): T1 sequence (P25929 whole entry)

[4] = target: T2, Neuropeptide Y receptor type 1 (Homo sapiens); test: Antagonist activity at Y1R in human MCF-7 cells at 50 nM after 5 to 8 mins by fluorescence confocal microscopy; format: functional, cell-based; settings: MCF7
How it was run: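 MCF-7-Y1 cells (MCF-7 subclone with 2–3-fold higher Y1R expression) pretreated 48 or 72 h with 1 nM 17β-estradiol; live-cell confocal imaging of fluorescent ligand (50–80 nM) after 5–23 min at rt in Leibovitz L15; non-specific binding with excess BIBP 3226 (5 µM or 80–125-fold); autofluorescence control.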

[5] = Chemical stability in aqueous buffer assessed as compound decomposition after 20 mins at pH 7 by HPCL; format: physicochemical; settings: read-out: Activity
How it was run: (§1)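 Compound at 50 µM final (from 1 mM DMSO stock) in PBS pH 7.0, 20 °C; aliquots at 20 and 90 min diluted with acetonitrile/H2O/1% TFA, analysed by RP-HPLC (220 nm); release of parent argininamide quantified against a five-point calibration curve (0.3–25 µM).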

[6] = Chemical stability in aqueous buffer assessed as compound decomposition after 90 mins at pH 7 by HPCL; format: physicochemical; settings: read-out: Activity; how it was run: as §1

Stability [1] [months] | Ki [2] [nM] | Kb [3] [nM] | Activity [4] | degraded at 20 min [5] [%] | degraded at 1.5 h [6] [%] | SMILES
12 | 130 | 7.8 | – | – | – | Cc1cc(/C=C\C=C2\N(C)c3ccc4ccccc4c3C2(C)C)cc(C)[n+]1CCOCCOCCNC(=O)CCCCCCC(=O)/N=C(/N)NCCC[C@@H](NC(=O)C(c1ccccc1)c1ccccc1)C(=O)NCc1ccc(O)cc1.O=C([O-])C(F)(F)F
12 | 130 | 8 | – | – | – | Cc1cc(/C=C/C=C2\N(C)c3ccc4ccccc4c3C2(C)C)cc(C)[n+]1CCOCCOCCNC(=O)CCCCC(=O)/N=C(/N)NCCC[C@@H](NC(=O)C(c1ccccc1)c1ccccc1)C(=O)NCc1ccc(O)cc1.O=C([O-])C(F)(F)F
12 | 50 | 3.7 | – | – | – | Cc1cc(/C=C/C=C/c2ccc(N(C)C)cc2)cc(C)[n+]1CCCCCC(=O)/N=C(/N)NCCC[C@@H](NC(=O)C(c1ccccc1)c1ccccc1)C(=O)NCc1ccc(O)cc1.O=C([O-])C(F)(F)F
12 | 96 | 6.8 | – | – | – | Cc1cc(/C=C/C=C2\N(C)c3ccc4ccccc4c3C2(C)C)cc(C)[n+]1CCOCCOCCNC(=O)CCCC(=O)/N=C(/N)NCCC[C@@H](NC(=O)C(c1ccccc1)c1ccccc1)C(=O)NCc1ccc(O)cc1.O=C([O-])C(F)(F)F
12 | 140 | 7.2 | – | – | – | Cc1cc(/C=C/c2cc3c4c(c2)CCCN4CCC3)cc(C)[n+]1CCCCNC(=O)/N=C(/N)NCCC[C@@H](NC(=O)C(c1ccccc1)c1ccccc1)C(=O)NCc1ccc(O)cc1.O=C([O-])C(F)(F)F
12 | 29 | – | – | – | – | Cc1cc(/C=C/c2cc3c4c(c2)CCCN4CCC3)cc(C)[n+]1CCCCCC(=O)/N=C(/N)NCCC[C@@H](NC(=O)C(c1ccccc1)c1ccccc1)C(=O)NCc1ccc(O)cc1.O=C([O-])C(F)(F)F
12 | – | – | – | – | – | CN(C)c1ccc(/C=C/C=C/c2sc3ccccc3[n+]2CCCC(=O)O)cc1.O=C([O-])C(F)(F)F
12 | 42 | 2.4 | – | – | – | CN(C)c1ccc(/C=C/C=C/c2sc3ccccc3[n+]2CCCC(=O)NCCNC(=O)CCCC(=O)/N=C(/N)NCCC[C@@H](NC(=O)C(c2ccccc2)c2ccccc2)C(=O)NCc2ccc(O)cc2)cc1.O=C([O-])C(F)(F)F
12 | 24 | 11 | Active | – | – | Cc1cc(/C=C/C=C/c2ccc(N(C)C)cc2)cc(C)[n+]1CCOCCOCC(=O)/N=C(/N)NCCC[C@@H](NC(=O)C(c1ccccc1)c1ccccc1)C(=O)NCc1ccc(O)cc1.O=C([O-])C(F)(F)F
12 | – | – | – | – | – | CN(C)c1ccc(/C=C/C=C/c2sc3ccccc3[n+]2CCCC(=O)ON2C(=O)CCC2=O)cc1.O=C([O-])C(F)(F)F
12 | 61 | 1.2 | – | 0 | < 0.5 | Cc1cc(/C=C/c2cc3c4c(c2)CCCN4CCC3)cc(C)[n+]1CCN(CCNC(=O)CCCCC(=O)/N=C(\N)NCCC[C@@H](NC(=O)C(c1ccccc1)c1ccccc1)C(=O)NCc1ccc(O)cc1)CCNC(=O)CCCCC(=O)/N=C(\N)NCCC[C@@H](NC(=O)C(c1ccccc1)c1ccccc1)C(=O)NCc1ccc(O)cc1.O=C([O-])C(F)(F)F
12 | 23 | 12 | Active | 0 | < 0.5 | Cc1cc(/C=C/c2cc3c4c(c2)CCCN4CCC3)cc(C)[n+]1CCCCCC(=O)/N=C(/N)NCCC[C@@H](NC(=O)C(c1ccccc1)c1ccccc1)C(=O)NCc1ccc(CNC(N)=O)cc1.O=C([O-])C(F)(F)F
12 | 150 | 7.6 | – | – | – | Cc1cc(/C=C/C=C/c2ccc(N(C)C)cc2)cc(C)[n+]1CCCCNC(=O)/N=C(/N)NCCC[C@@H](NC(=O)C(c1ccccc1)c1ccccc1)C(=O)NCc1ccc(O)cc1.O=C([O-])C(F)(F)F
– | 19 | – | – | – | – | NCCCCCC(=O)NC(N)=NCCC[C@@H](NC(=O)C(c1ccccc1)c1ccccc1)C(=O)NCc1ccc(O)cc1
12 | 100 | 0.6 | – | – | – | Cc1cc(/C=C/c2cc3c4c(c2)CCCN4CCC3)cc(C)[n+]1CCN(CCNC(=O)CCCCCCC(=O)/N=C(\N)NCCC[C@@H](NC(=O)C(c1ccccc1)c1ccccc1)C(=O)NCc1ccc(O)cc1)CCNC(=O)CCCCCCC(=O)/N=C(\N)NCCC[C@@H](NC(=O)C(c1ccccc1)c1ccccc1)C(=O)NCc1ccc(O)cc1.O=C([O-])C(F)(F)F
– | – | 95 | – | – | – | NCCCCCC(=O)/N=C(/N)NCCC[C@@H](NC(=O)C(c1ccccc1)c1ccccc1)C(=O)NCc1ccc(O)cc1
12 | 38 | 11 | – | – | – | Cc1cc(/C=C/c2cc3c4c(c2)CCCN4CCC3)cc(C)[n+]1CCCNC(=O)CCCC(=O)/N=C(/N)NCCC[C@@H](NC(=O)C(c1ccccc1)c1ccccc1)C(=O)NCc1ccc(O)cc1.O=C([O-])C(F)(F)F
12 | 97 | 4.1 | – | – | – | Cc1cc(/C=C/c2cc3c4c(c2)CCCN4CCC3)cc(C)[n+]1CCOCCOCCOCCC(=O)/N=C(/N)NCCC[C@@H](NC(=O)C(c1ccccc1)c1ccccc1)C(=O)NCc1ccc(O)cc1.O=C([O-])C(F)(F)F
– | 38 | 510 | – | – | – | N=C(N)N(CCC[C@@H](NC(=O)C(c1ccccc1)c1ccccc1)C(=O)NCc1ccc(O)cc1)C(=O)NCCCCN
– | 4.3 | 16 | – | – | – | NCCCCNC(=O)/N=C(/N)NCCC[C@@H](NC(=O)C(c1ccccc1)c1ccccc1)C(=O)NCc1ccc(O)cc1

— ChEMBL document CHEMBL1773009, “Red-fluorescent argininamide-type NPY Y1 receptor antagonists as pharmacological tools” (Bioorg Med Chem, 2011)
